# Experimental data: ChEMBL document CHEMBL1157589, “Antifungal 3,5-disubstituted furanones: From 5-acyloxymethyl to 5-alkylidene derivatives” (Bioorg Med Chem, 2010)
# Test system: Candida albicans
# Assay: Antifungal activity against Candida albicans ATCC 44859 after 48 hrs by microdilution method
# Type: functional
# Details: ATCC 44859, 48 h; call rule not given here
# Outline: (§1)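 Yeasts held on Sabouraud dextrose agar. MIC by NCCLS M27-A broth microdilution in RPMI 1640 with L-glutamine, buffered with 0.165 M MOPS to pH 7.0. Compounds in DMSO (≤2% final), twofold dilutions 500–0.48. Final inoculum 5 × 10³ ± 0.2 cfu mL⁻¹. Incubated at 35 °C; absorbance at 540 nm read at 24 and 48 h. MIC is 80% growth inhibition versus control; run twice in duplicate.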
row,MIC80 [µM],SMILES
1,> 500,O=C1O/C(=C\COC(=O)c2ccccc2)C=C1c1ccc(Br)cc1
2,1.95,O=C1OC(COc2cccc(C(=O)O)c2)C=C1c1ccc(Br)cc1 (stereo unspecified)

# Test system: Candida albicans
# Assay: Antifungal activity against Candida albicans ATCC 90028 after 24 hrs by microdilution method
# Type: functional
# Details: ATCC 90028, 24 h
# Outline: as §1
row,MIC80 [µM],SMILES
1,> 500,O=C1O/C(=C\COC(=O)c2ccccc2)C=C1c1ccc(Br)cc1
2,3.9,O=C1OC(COc2cccc(C(=O)O)c2)C=C1c1ccc(Br)cc1 (stereo unspecified)

# Test system: Candida albicans
# Assay: Antifungal activity against Candida albicans ATCC 90028 after 48 hrs by microdilution method
# Type: functional
# Details: ATCC 90028, 48 h
# Outline: as §1
row,MIC80 [µM],SMILES
1,> 500,O=C1O/C(=C\COC(=O)c2ccccc2)C=C1c1ccc(Br)cc1
2,15.6,O=C1OC(COc2cccc(C(=O)O)c2)C=C1c1ccc(Br)cc1 (stereo unspecified)

# Test system: Candida parapsilosis
# Assay: Antifungal activity against Candida parapsilosis ATCC 22019 after 24 hrs by microdilution method
# Type: functional
# Details: Lodderomyces parapsilosis, ATCC 22019, 24 h
# Outline: as §1
row,MIC80 [µM],SMILES
1,> 500,O=C1O/C(=C\COC(=O)c2ccccc2)C=C1c1ccc(Br)cc1
2,15.6,O=C1OC(COc2cccc(C(=O)O)c2)C=C1c1ccc(Br)cc1 (stereo unspecified)

# Test system: Candida parapsilosis
# Assay: Antifungal activity against Candida parapsilosis ATCC 22019 after 48 hrs by microdilution method
# Type: functional
# Details: Lodderomyces parapsilosis, ATCC 22019, 48 h
# Outline: as §1
row,MIC80 [µM],SMILES
1,> 500,O=C1O/C(=C\COC(=O)c2ccccc2)C=C1c1ccc(Br)cc1
2,15.6,O=C1OC(COc2cccc(C(=O)O)c2)C=C1c1ccc(Br)cc1 (stereo unspecified)

# Test system: Pichia kudriavzevii
# Assay: Antifungal activity against Candida krusei ATCC 6258 after 24 hrs by microdilution method
# Type: functional
# Details: ATCC 6258, 24 h
# Outline: as §1
row,MIC80 [µM],SMILES
1,> 500,O=C1O/C(=C\COC(=O)c2ccccc2)C=C1c1ccc(Br)cc1
2,15.6,O=C1OC(COc2cccc(C(=O)O)c2)C=C1c1ccc(Br)cc1 (stereo unspecified)

# Test system: Pichia kudriavzevii
# Assay: Antifungal activity against Candida krusei ATCC 6258 after 48 hrs by microdilution method
# Type: functional
# Details: ATCC 6258, 48 h
# Outline: as §1
row,MIC80 [µM],SMILES
1,> 500,O=C1O/C(=C\COC(=O)c2ccccc2)C=C1c1ccc(Br)cc1
2,15.6,O=C1OC(COc2cccc(C(=O)O)c2)C=C1c1ccc(Br)cc1 (stereo unspecified)

# Test system: Pichia kudriavzevii
# Assay: Antifungal activity against Candida krusei E28 after 24 hrs by microdilution method
# Type: functional
# Details: E28, 24 h
# Outline: as §1
row,MIC80 [µM],SMILES
1,> 500,O=C1O/C(=C\COC(=O)c2ccccc2)C=C1c1ccc(Br)cc1
2,15.6,O=C1OC(COc2cccc(C(=O)O)c2)C=C1c1ccc(Br)cc1 (stereo unspecified)

# Test system: Pichia kudriavzevii
# Assay: Antifungal activity against Candida krusei E28 after 48 hrs by microdilution method
# Type: functional
# Details: E28, 48 h
# Outline: as §1
row,MIC80 [µM],SMILES
1,> 500,O=C1O/C(=C\COC(=O)c2ccccc2)C=C1c1ccc(Br)cc1
2,15.6,O=C1OC(COc2cccc(C(=O)O)c2)C=C1c1ccc(Br)cc1 (stereo unspecified)

# Test system: Candida tropicalis
# Assay: Antifungal activity against Candida tropicalis 156 after 24 hrs by microdilution method
# Type: functional
# Details: Candida tropicalis, 156, 24 h
# Outline: as §1
row,MIC80 [µM],SMILES
1,> 500,O=C1O/C(=C\COC(=O)c2ccccc2)C=C1c1ccc(Br)cc1
2,7.81,O=C1OC(COc2cccc(C(=O)O)c2)C=C1c1ccc(Br)cc1 (stereo unspecified)

# Test system: Candida tropicalis
# Assay: Antifungal activity against Candida tropicalis 156 after 48 hrs by microdilution method
# Type: functional
# Details: Candida tropicalis, 156, 48 h
# Outline: as §1
row,MIC80 [µM],SMILES
1,> 500,O=C1O/C(=C\COC(=O)c2ccccc2)C=C1c1ccc(Br)cc1
2,7.81,O=C1OC(COc2cccc(C(=O)O)c2)C=C1c1ccc(Br)cc1 (stereo unspecified)

# Test system: Nakaseomyces glabratus
# Assay: Antifungal activity against Candida glabrata 20/I after 24 hrs by microdilution method
# Type: functional
# Details: not given
# Outline: as §1
row,MIC80 [µM],SMILES
1,> 500,O=C1O/C(=C\COC(=O)c2ccccc2)C=C1c1ccc(Br)cc1
2,1.95,O=C1OC(COc2cccc(C(=O)O)c2)C=C1c1ccc(Br)cc1 (stereo unspecified)

# Test system: Nakaseomyces glabratus
# Assay: Antifungal activity against Candida glabrata 20/I after 48 hrs by microdilution method
# Type: functional
# Details: not given
# Outline: as §1
row,MIC80 [µM],SMILES
1,> 500,O=C1O/C(=C\COC(=O)c2ccccc2)C=C1c1ccc(Br)cc1
2,1.95,O=C1OC(COc2cccc(C(=O)O)c2)C=C1c1ccc(Br)cc1 (stereo unspecified)

# Test system: Clavispora lusitaniae
# Assay: Antifungal activity against Candida lusitaniae 2446/I after 24 hrs by microdilution method
# Type: functional
# Details: not given
# Outline: as §1
row,MIC80 [µM],SMILES
1,> 500,O=C1O/C(=C\COC(=O)c2ccccc2)C=C1c1ccc(Br)cc1
2,7.81,O=C1OC(COc2cccc(C(=O)O)c2)C=C1c1ccc(Br)cc1 (stereo unspecified)

# Test system: Clavispora lusitaniae
# Assay: Antifungal activity against Candida lusitaniae 2446/I after 48 hrs by microdilution method
# Type: functional
# Details: not given
# Outline: as §1
row,MIC80 [µM],SMILES
1,> 500,O=C1O/C(=C\COC(=O)c2ccccc2)C=C1c1ccc(Br)cc1
2,7.81,O=C1OC(COc2cccc(C(=O)O)c2)C=C1c1ccc(Br)cc1 (stereo unspecified)

# Test system: Trichosporon beigelii
# Assay: Antifungal activity against Trichosporon beigelii 1188 after 24 hrs by microdilution method
# Type: functional
# Details: Trichosporon beigelii, 1188, 24 h
# Outline: as §1
row,MIC80 [µM],SMILES
1,> 500,O=C1O/C(=C\COC(=O)c2ccccc2)C=C1c1ccc(Br)cc1
2,15.6,O=C1OC(COc2cccc(C(=O)O)c2)C=C1c1ccc(Br)cc1 (stereo unspecified)

# Test system: Trichosporon beigelii
# Assay: Antifungal activity against Trichosporon beigelii 1188 after 48 hrs by microdilution method
# Type: functional
# Details: Trichosporon beigelii, 1188, 48 h
# Outline: as §1
row,MIC80 [µM],SMILES
1,> 500,O=C1O/C(=C\COC(=O)c2ccccc2)C=C1c1ccc(Br)cc1
2,15.6,O=C1OC(COc2cccc(C(=O)O)c2)C=C1c1ccc(Br)cc1 (stereo unspecified)

# Test system: Aspergillus fumigatus
# Assay: Antifungal activity against Aspergillus fumigatus 231 after 24 hrs by microdilution method
# Type: functional
# Details: Aspergillus fumigatus, 231, 24 h
# Outline: (§2)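 Filamentous strains held on Sabouraud dextrose agar. NCCLS M27-A broth microdilution in RPMI 1640 with L-glutamine and 0.165 M MOPS, pH 7.0. DMSO diluent ≤2% final; twofold dilutions 500–0.48. Inoculum 5 × 10³ ± 0.2 cfu mL⁻¹ final.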
row,MIC80 [µM],SMILES
1,> 500,O=C1O/C(=C\COC(=O)c2ccccc2)C=C1c1ccc(Br)cc1
2,1.95,O=C1OC(COc2cccc(C(=O)O)c2)C=C1c1ccc(Br)cc1 (stereo unspecified)

# Test system: Aspergillus fumigatus
# Assay: Antifungal activity against Aspergillus fumigatus 231 after 48 hrs by microdilution method
# Type: functional
# Details: Aspergillus fumigatus, 231, 48 h
# Outline: as §2
row,MIC80 [µM],SMILES
1,> 500,O=C1O/C(=C\COC(=O)c2ccccc2)C=C1c1ccc(Br)cc1
2,7.81,O=C1OC(COc2cccc(C(=O)O)c2)C=C1c1ccc(Br)cc1 (stereo unspecified)

# Test system: Lichtheimia corymbifera
# Assay: Antifungal activity against Absidia corymbifera 272 after 24 hrs by microdilution method
# Type: functional
# Details: Lichtheimia corymbifera, 272, 24 h
# Outline: as §2
row,MIC80 [µM],SMILES
1,> 500,O=C1O/C(=C\COC(=O)c2ccccc2)C=C1c1ccc(Br)cc1
2,62.5,O=C1OC(COc2cccc(C(=O)O)c2)C=C1c1ccc(Br)cc1 (stereo unspecified)

# Test system: Lichtheimia corymbifera
# Assay: Antifungal activity against Absidia corymbifera 272 after 48 hrs by microdilution method
# Type: functional
# Details: Lichtheimia corymbifera, 272, 48 h
# Outline: as §2
row,MIC80 [µM],SMILES
1,> 500,O=C1O/C(=C\COC(=O)c2ccccc2)C=C1c1ccc(Br)cc1
2,62.5,O=C1OC(COc2cccc(C(=O)O)c2)C=C1c1ccc(Br)cc1 (stereo unspecified)

# Test system: Trichophyton mentagrophytes
# Assay: Antifungal activity against Trichophyton mentagrophytes 445 after 72 hrs by microdilution method
# Type: functional
# Details: Trichophyton mentagrophytes, 445, 72 h
# Outline: (§3)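 Dermatophyte held on Sabouraud dextrose agar. M27-A microdilution in MOPS-buffered (0.165 M, pH 7.0) RPMI 1640 with L-glutamine. DMSO ≤2% final; twofold dilutions 500–0.48. Inoculum 5 × 10³ ± 0.2 cfu mL⁻¹ final. Incubated at 35 °C; MIC read visually at 72 and 120 h as 80% inhibition of control growth; determined twice in duplicate.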
row,MIC80 [µM],SMILES
1,> 500,O=C1O/C(=C\COC(=O)c2ccccc2)C=C1c1ccc(Br)cc1
2,0.97,O=C1OC(COc2cccc(C(=O)O)c2)C=C1c1ccc(Br)cc1 (stereo unspecified)

# Test system: Trichophyton mentagrophytes
# Assay: Antifungal activity against Trichophyton mentagrophytes 445 after 120 hrs by microdilution method
# Type: functional
# Details: Trichophyton mentagrophytes, 445, 120 h
# Outline: as §3
row,MIC80 [µM],SMILES
1,> 500,O=C1O/C(=C\COC(=O)c2ccccc2)C=C1c1ccc(Br)cc1
2,1.95,O=C1OC(COc2cccc(C(=O)O)c2)C=C1c1ccc(Br)cc1 (stereo unspecified)

# Test system: L1210
# Assay: Cytostatic activity against mouse L1210 cells after 72 hrs by XTT assay
# Type: functional, cell-based
# Details: Mus musculus, L1210, 72 h; read-out: IC50
# Outline: (§4)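 Leukemia cells (L1210 ATCC CCL 219, CCRF-CEM ATCC CCL 119, HL-60 ATCC CCL 240) grown in 24-well plates in RPMI 1640 with fetal calf serum. Growth assessed 72 h after drug addition. Viability measured by XTT spectrophotometric assay; potency given as IC50.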
row,IC50 [nM],SMILES
1,7420,O=C1OC(COc2cccc(C(=O)O)c2)C=C1c1ccc(Br)cc1 (stereo unspecified)

# Same assay, conditions: l1210
row,IC50,SMILES
1,Not Active,O=C1O/C(=C\COC(=O)c2ccccc2)C=C1c1ccc(Br)cc1

# Test system: HL-60
# Assay: Cytostatic activity against human HL60 cells after 72 hrs by XTT assay
# Type: functional, cell-based
# Details: hl-60
# Outline: as §4
row,IC50,SMILES
1,Not Active,O=C1O/C(=C\COC(=O)c2ccccc2)C=C1c1ccc(Br)cc1
2,Not Active,O=C1OC(COc2cccc(C(=O)O)c2)C=C1c1ccc(Br)cc1 (stereo unspecified)

# Test system: CCRF-CEM
# Assay: Cytostatic activity against human CCRF-CEM cells after 72 hrs by XTT assay
# Type: functional, cell-based
# Details: Homo sapiens, CCRF-CEM, 72 h; read-out: IC50
# Outline: as §4
row,IC50 [nM],SMILES
1,1640,O=C1OC(COc2cccc(C(=O)O)c2)C=C1c1ccc(Br)cc1 (stereo unspecified)

# Same assay, conditions: ccrf-cem
row,IC50,SMILES
1,Not Active,O=C1O/C(=C\COC(=O)c2ccccc2)C=C1c1ccc(Br)cc1

# Test system: Candida albicans
# Assay: Antifungal activity against Candida albicans ATCC 44859 after 24 hrs by microdilution method
# Type: functional
# Details: ATCC 44859, 24 h
# Outline: as §1
row,MIC80 [µM],SMILES
1,> 500,O=C1O/C(=C\COC(=O)c2ccccc2)C=C1c1ccc(Br)cc1
2,0.97,O=C1OC(COc2cccc(C(=O)O)c2)C=C1c1ccc(Br)cc1 (stereo unspecified)

# Test system: HeLa S3
# Assay: Cytostatic activity against human HeLaS3 cells after 48 hrs by XTT assay
# Details: Homo sapiens, HeLa S3, 48 h; read-out: IC50
row,IC50 [nM],SMILES
1,1440,O=C1OC(COc2cccc(C(=O)O)c2)C=C1c1ccc(Br)cc1 (stereo unspecified)

# Same assay, conditions: hela s3
row,IC50,SMILES
1,Not Active,O=C1O/C(=C\COC(=O)c2ccccc2)C=C1c1ccc(Br)cc1
